Among the data in ChEMBL document CHEMBL1129951, “Synthesis and antitumor evaluation of new thiazolo[5,4-b]quinoline derivatives” (J Med Chem, 1997) are IC50 and pKa values, retold here.

One data set relates to HT-29. The data set can be described thus: In vitro cytotoxicity against HT-29 (human colon) cell line. The class given is functional, cell-based. In short, it runs like this: (§1)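 Growth-inhibition screen adapted from Bergeron et al. Cells were kept in exponential growth in EMEM with 5% FCS, 10^-2 M sodium bicarbonate, penicillin G and streptomycin (0.1 g/L each) and 2.0 mM L-glutamine. P-388 was grown as a suspension and seeded at 1 × 10^4 cells/well. A-549 and HT-29 were grown as monolayers and seeded at 2 × 10^4 cells/well.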

For a further data set, the system named is P388. The data set can be described thus: In vitro cytotoxicity against P-388 (mouse leukemia) cell line. It is filed as functional, cell-based. In short, it runs like this:
as §1

In another data set the test system is A549. Briefly: In vitro cytotoxicity against A-549 (human lung carcinoma) cell line. It is filed as functional, cell-based. In short, it runs like this:
as §1

The nature of data set [1]: pKa value was determined by differential pulse polarography. It is filed as physicochemical.

As to `Cc1ccc2nc3sc(N4CCN(C)CC4)nc3c(O)c2c1`, the results for the IC50 in the data set on HT-29, in the data set with P388 and in the data set with A549 were 17 µM, 16.9 µM and 29.6 µM, respectively. In data set [1], this molecule yielded a pKa of 10.

For the molecule `CSc1nc2c(O)c3cc(F)ccc3nc2s1`, the IC50 in the data set on HT-29, with P388 and in the data set with A549 was greater than 66.1 µM in each case. The same molecule displayed a pKa in data set [1] of 5.7.

On to `Cc1ccc2nc3sc(S(C)(=O)=O)nc3c(O)c2c1`, for which the IC50 in the data set with HT-29, with P388 and in the data set on A549 was greater than 60.4 µM throughout. This molecule registered a pKa in data set [1] of 4.

Consider `CSc1nc2c(O)c3cc(C)ccc3nc2s1`, for which the IC50 in the data set on HT-29, in the data set on P388 and with A549 was greater than 66.9 µM in each case. In data set [1], the pKa worked out at 4.6.

As for `CCN(CC)CCCNc1c2ccccc2nc2sc(SC)nc12`, the IC50 with HT-29, in the data set on P388 and in the data set on A549 was 6 µM each time. The molecule also came in with a pKa in data set [1] of 7.5.

With `CS(=O)(=O)c1nc2c(O)c3cc(F)ccc3nc2s1`, the half-maximal inhibitory concentration (IC50) in the data set on HT-29, in the data set on P388 and in the data set with A549 was 6 µM each time. For the same molecule, the pKa in data set [1] amounted to 5.5.

For `CN1CCN(c2nc3c(O)c4ccccc4nc3s2)CC1`, the IC50 in the data set on HT-29, in the data set on P388 and with A549 was 18.8 µM throughout. This molecule had a pKa in data set [1] of 8.6.

For the molecule `CSc1nc2c(O)c3ccccc3nc2s1`, the IC50 in the data set with HT-29, with P388 and in the data set on A549 was greater than 70.2 µM throughout. The pKa in data set [1] turned out to be 5.9.

For `CS(=O)(=O)c1nc2c(O)c3ccccc3nc2s1`, the IC50 in the data set with HT-29, with P388 and in the data set with A549 was 32.4 µM each time. Besides, the pKa in data set [1] is 5.2.

Turning to `CCN(CC)CCNc1nc2c(O)c3ccccc3nc2s1`, the IC50 in the data set on HT-29 stood at 7.22 µM; in the data set with P388, 5.76 µM; in the data set on A549 it was 7.22 µM. This molecule returned a pKa in data set [1] of 9.3.

As for `CN1CCN(c2nc3c(O)c4cc(F)ccc4nc3s2)CC1`, the IC50 with HT-29, in the data set on P388 and with A549 was greater than 56.4 µM in each case. The same molecule registered a pKa in data set [1] of 8.

With `CSc1nc2c(N(C)CCCN(C)C)c3ccccc3nc2s1`, the IC50 with HT-29, with P388 and in the data set with A549 was 12.1 µM throughout. In data set [1], this molecule came in with a pKa of 6.5.

As for `CCN(CC)CCCNc1c2cc(C)ccc2nc2sc(SC)nc12`, the IC50 with HT-29, in the data set on P388 and in the data set with A549 was 5.4 µM in each case. In data set [1], the pKa was found to be 7.9.

Consider `CCN(CC)CCNc1nc2c(O)c3cc(C)ccc3nc2s1`, for which the values for the IC50 in the data set with HT-29, in the data set with P388 and in the data set with A549 were 3.3 µM, 3.3 µM and 5.6 µM, respectively. This molecule came in with a pKa in data set [1] of 8.4.

For `CCN(CC)CCNc1nc2c(O)c3cc(F)ccc3nc2s1`, the IC50 with HT-29 came out at 5 µM; in the data set with P388, 1.65 µM; in the data set on A549 it was 2.9 µM. Further, the pKa in data set [1] stood at 8.3.

In the case of `Oc1c2ccccc2nc2sc(Cl)nc12`, the figures for the IC50 in the data set with HT-29, with P388 and with A549 were 11.6 µM, 5.3 µM and 11.6 µM, respectively. The pKa in data set [1] was found to be 5.9.

Regarding `Oc1c2cc(F)ccc2nc2sc(Cl)nc12`, the IC50 in the data set on HT-29, with P388 and in the data set with A549 was 7.4 µM in each case. The same molecule displayed a pKa in data set [1] of 4.9.

Regarding `Cc1ccc2nc3sc(Cl)nc3c(O)c2c1`, the IC50 in the data set with HT-29, in the data set on P388 and in the data set with A549 was 34.6 µM throughout. For the same molecule, the pKa in data set [1] was 5.
